Experimental data collected from several papers.
Compare with care: the assays were run in different laboratories.
Cell line: K562
Effect on: cell growth or viability

SMILES | assay | conditions | quantity | result
FC(F)(F)c1cc(OCc2cc(-c3ccccn3)no2)c2ccccc2n1 | MTS | 72 h | IC50 | > 100 µM
Nc1ccccc1NC(=O)c1ccc(Cn2cnc3c(Nc4ccc(Cl)cc4)ncnc32)cc1 | MTT | 72 h | IC50 | 17.5 µM
O=C(Nc1ccc(OC(F)(F)Cl)cc1)c1cnc(N2CC[C@@H](O)C2)c(-c2cc[nH]n2)c1 | ATP luminescence | 72 h | EC50 | 0.005 µM
O=C(NC1CC1)c1ccc(-c2nc3ccc4[nH]ncc4c3c3c2CCCC3)cc1 | resazurin | 72 h | GI50 | 4.1 µM
Cc1nc(Nc2ncc(C(=O)Nc3c(C)cccc3Cl)s2)cc(N2CC[C@H](O)C2)n1 | ATP luminescence | 10 µM, 72 h | inhibition | 90%
O=c1cc(OCc2cc(-c3ccccn3)no2)c2ccccc2o1 | MTS | 72 h | IC50 | > 100 µM
O=C(c1ccc(/C=C/c2n[nH]c3ccccc23)cc1)N1CCNCC1 | – | – | GI50 | ~0.4 µM
CCN(CC)CCNC(=O)c1ccc(-c2nc3ccc4[nH]ncc4c3c3c2CCCC3)cc1 | resazurin | 72 h | GI50 | 3.6 µM
FC(F)(F)c1cc(OCc2cc(-c3ccccc3)no2)c2ccccc2n1 | MTS | 72 h | IC50 | > 100 µM
CN(C)CCNC(=O)c1ccc(-c2nc3ccc4[nH]ncc4c3c3c2CC(C)(C)CC3)cc1 | resazurin | 72 h | GI50 | 3.7 µM
N#Cc1ccc(-c2cc(COc3cc(=O)oc4ccccc34)on2)cc1 | MTS | 72 h | IC50 | > 100 µM
C=C(NC(=O)C(=C)NC(=O)c1csc(C2=N[C@@H]3c4csc(n4)[C@H]4NC(=O)c5csc(n5)[C@H]([C@](C)(O)[C@@H](C)O)NC(=O)[C@H]5CSC(=N5)/C(=C/C)NC(=O)[C@H]([C@@H](C)O)NC(=O)c5csc(n5)[C@]3(CC2)NC(=O)[C@H](C)NC(=O)C(=C)NC(=O)[C@H](C)NC(=O)[C@H]([C@@H](C)CC)N[C@@H]2C=Cc3c([C@H](C)O)cc(nc3[C@H]2O)C(=O)O[C@@H]4C)n1)C(N)=O | – | – | EC50 | 0.6 µM
Cc1n[nH]c2ccc3nc(-c4ccc(C(=O)N(C)CCN(C)C)cn4)c4c(c3c12)CCCCC4 | resazurin | 72 h | GI50 | > 10 µM
Nc1ccccc1NC(=O)c1ccc(Cn2cnc3c(Nc4ccc(Br)cc4F)ncnc32)cc1 | MTT | 72 h | IC50 | 30.1 µM
